Measured values reported in ChEMBL document CHEMBL4316648, “Ipomeolides A and B, Resin Glycosides from Ipomoea pes-caprae and Combination Therapy of Ipomeolide A with Doxorubicin” (J Nat Prod, 2019).
Activity calls are given as the source filed them. The calls are words filed in the database; no cut-off is given here.

Legend:
MCF7 = test: Cytotoxicity in human MCF7 cells assessed as reduction in cell viability incubated for 48 hrs by MTT assay; format: functional, cell-based
Summary of the method: (§1)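 Human tumour lines grown in DMEM with 10% fetal calf serum, 37 °C, 5% CO2, passaged at 60–70% confluency. About 5000 cells/well seeded in triplicate and grown 24 h. Medium then replaced with medium containing compound at various concentrations. After 48 h, MTT (5 mg/mL) added for 4 h. DMSO-soluble formazan read at 590 nm. Doxorubicin served as positive control.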

HL-60 = test: Cytotoxicity in human HL60 cells assessed as reduction in cell viability incubated for 48 hrs by MTT assay; format: functional, cell-based; summary of the method: as §1
A549 = test: Cytotoxicity in human A549 cells assessed as reduction in cell viability incubated for 48 hrs by MTT assay; format: functional, cell-based; summary of the method: as §1
MDA-MB-231 = test: Cytotoxicity in human MDA-MB-231 cells assessed as reduction in cell viability incubated for 48 hrs by MTT assay; format: functional, cell-based; summary of the method: as §1
K562 [1] = test: Induction of apoptotic cell death in human K562 cells at 1 uM incubated for 72 hrs by Annexin V/propidium iodide staining based assay; format: functional
Summary of the method: (§2)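 K562 cells treated for 72 h with doxorubicin, the test agent, or the two combined. They were then stained with labelled annexin V and propidium iodide to show surface phosphatidylserine, and imaged by fluorescence microscopy.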

K562 [2] = test: Cytotoxicity in human K562 cells assessed as reduction in cell viability incubated for 72 hrs by MTT assay; format: functional; settings: K562, 72 h, read-out: LD50 (the source's name)
Summary of the method: (§3)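 K562 cells were grown in DMEM with 10% fetal calf serum at 37 °C in 5% CO2. About 5000 cells per well were seeded and grown 24 h. Medium was then replaced with medium holding various compound concentrations for 72 h. Viability was measured by MTT (4 h), reading formazan in DMSO at 590 nm. Survival was compared with untreated control, in triplicate.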

K562 [3] = test: Cytotoxicity in human K562 cells assessed as induction of cell death at 1 uM incubated for 72 hrs by MTT assay; format: functional; summary of the method: as §3
[4] = Toxicity in human K562 cells assessed as reduction in cell viability incubated for 72 hrs by MTT assay; format: cell-based; settings: read-out: LD50; summary of the method: as §3
K562 [5] = test: Potentiation of doxorubicin-induced apoptotic cell death in human K562 cells at 4 uM in presence of 1 uM doxorubicin incubated for 72 hrs by Annexin V/propidium iodide staining based assay; format: functional; summary of the method: as §2
K562 [6] = test: Potentiation of doxorubicin-induced cytotoxicity in human K562 cells assessed as induction of cell death at 1 to 10 uM in presence of 2 uM doxorubicin incubated for 72 hrs by MTT assay; format: functional, cell-based
Summary of the method: (§4)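 K562 leukaemia cells seeded at equal numbers per well and exposed for 72 h to doxorubicin (1 or 2 μM), the test agent at varying concentrations, or both. Surviving cells counted relative to untreated control. Significance was taken as P < 0.05.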

K562 [7] = test: Potentiation of doxorubicin-induced cytotoxicity in human K562 cells assessed as induction of cell death in presence of 1 uM doxorubicin incubated for 72 hrs by MTT assay; format: functional; settings: K562, 72 h, read-out: MEC; summary of the method: as §4
K562 [8] = test: Toxicity in human K562 cells assessed as induction of apoptotic cell death at 4 uM incubated for 72 hrs by Annexin V/propidium iodide staining based assay; settings: k562, 72 h; summary of the method: as §2
K562 [9] = test: Potentiation of doxorubicin-induced cytotoxicity in human K562 cells assessed as induction of cell death at 4 uM in presence of 1 uM doxorubicin incubated for 72 hrs by MTT assay; format: functional
Summary of the method: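 K562 cells were grown in DMEM with 10% FCS at 37 °C in 5% CO2 and seeded at about 5000 cells per well for 24 h. They were cotreated for 72 h with 1 or 2 μM doxorubicin plus varying test compound up to 10 μM. Survival was read by MTT at 590 nm against untreated control, in triplicate. Significance was set at P < 0.05.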

K562 [10] = test: Toxicity in human K562 cells assessed as reduction in cell viability up to 10 uM incubated for 72 hrs by MTT assay; format: cell-based; settings: k562, 72 h; summary of the method: as §4
K562 [11] = test: Potentiation of doxorubicin-induced cytotoxicity in human K562 cells assessed as induction of cell death in presence of doxorubicin incubated for 72 hrs by MTT assay; format: functional, cell-based; settings: K562, 72 h; summary of the method: as §4
K562 [12] = test: Cytotoxicity in human K562 cells assessed as reduction in cell viability incubated for 48 hrs by MTT assay; format: functional, cell-based; settings: K562, 48 h; summary of the method: as §1
K562 [13] = test: Potentiation of doxorubicin-induced cytotoxicity in human K562 cells assessed as induction of cell death at 3 to 10 uM in presence of 1 uM doxorubicin incubated for 72 hrs by MTT assay; format: functional, cell-based; summary of the method: as §4

Row | Compound | Activity (MCF7) | Activity (HL-60) | Activity (A549) | Activity (MDA-MB-231) | Activity (K562 [1]) | CC50 (K562 [2]) [µM] | Activity (K562 [3]) [%] | CC50 at 72 h [4] [µM] | Activity (K562 [5]) | Activity (K562 [6]) | minimal effective concentration (K562 [7]) [µM] | Activity (K562 [8]) | Activity (K562 [9]) [%] | Activity (K562 [10]) | IC50 (K562 [11]) [µM] | IC50 (K562 [12]) [µM] | Activity (K562 [13])
1 | CCCCCCCCCCCC(=O)O[C@H]1[C@H](O[C@@H]2[C@@H](O[C@@H]3O[C@@H](C)[C@H](OC(=O)[C@@H](C)CC)[C@@H](O)[C@H]3OC(=O)/C=C/c3ccccc3)[C@H]3OC(=O)CCCCCCCCC[C@@H](CCCCC)O[C@@H]4O[C@H](C)[C@@H]5OC(C)(C)O[C@@H]5[C@H]4O[C@@H]3O[C@H]2C)O[C@@H](C)[C@H](O[C@@H]2O[C@@H](C)[C@H](O)[C@H]3OC(C)(C)O[C@@H]23)[C@H]1O | inactive | inactive | inactive | inactive |  |  |  |  |  |  |  |  |  |  |  |  | 
2 | COc1cccc2c1C(=O)c1c(O)c3c(c(O)c1C2=O)C[C@@](O)(C(=O)CO)C[C@@H]3O[C@H]1C[C@H](N)[C@H](O)[C@H](C)O1 [DOXORUBICIN] |  |  |  |  | inactive | 2 | 11 |  |  |  |  |  |  |  |  |  | 
3 | CCCCCCCCCCCC(=O)O[C@H]1[C@H](O[C@@H]2[C@@H](O[C@@H]3O[C@@H](C)[C@H](OC(=O)[C@@H](C)CC)[C@@H](O)[C@H]3O)[C@H]3OC(=O)CCCCCCCCC[C@@H](CCCCC)O[C@@H]4O[C@H](C)[C@H](O)[C@H](O)[C@H]4O[C@@H]3O[C@H]2C)O[C@@H](C)[C@H](O[C@@H]2O[C@@H](C)[C@H](O)[C@@H](O)[C@H]2O)[C@H]1O | inactive | inactive | inactive | inactive |  |  |  | 20 | Active | Active | 4 | Non-Toxic | 47 | Non-Toxic | 8.5 | 18.3 | Active
4 | CCCCCCCCCCCC(=O)O[C@H]1[C@H](O[C@@H]2[C@@H](O[C@@H]3O[C@@H](C)[C@H](OC(=O)[C@@H](C)CC)[C@H]4OC(C)(C)O[C@@H]34)[C@H]3OC(=O)CCCCCCCCC[C@@H](CCCCC)O[C@@H]4O[C@H](C)[C@@H]5OC(C)(C)O[C@@H]5[C@H]4O[C@@H]3O[C@H]2C)O[C@@H](C)[C@H](O[C@@H]2O[C@@H](C)[C@H](O)[C@H]3OC(C)(C)O[C@@H]23)[C@H]1O | inactive | inactive | inactive | inactive |  |  |  |  |  |  |  |  |  |  |  |  | 
